Results from article PMC7398146 (The Journal of General Physiology, 2020).

Assays:
hKV7.2/3 = hKV7.2/3 (Homo sapiens, UniProt O43525+O43526); assay: Two-electrode voltage clamp, hKV7.2/3 in Xenopus oocytes; format: cell-based; settings: for effect on maximal conductance GMAX (in words) / shift of V50 (in words): 10 µM and 100 µM
Outline: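 hKV7.2 and hKV7.3 cRNA (2.5 ng each) were coinjected into Xenopus oocytes, held 2–4 d at 8°C or 16°C, and clamped with two electrodes at rt in HEPES saline, pH 7.4. Holding −80 mV; 2-s steps from −100 to +50 mV in 10-mV increments; tail −30 mV. Boltzmann G(V) fits per oocyte gave ΔV50 and GMAX change. A Hill fit across concentrations gave EC50. Current fold increase was taken per test voltage; mean ± SEM.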

[1] = molecular target: hKV7.2_W236L/hKV7.3_W265L (Homo sapiens, UniProt O43525+O43526, A315T/W236L/W265L); assay: Two-electrode voltage clamp, tryptophan mutant heteromer; format: cell-based; settings: 3 µM
Outline: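 Human KV7 cRNA (2.5–50 ng per oocyte; mutants made by site-directed mutagenesis) was injected into Xenopus oocytes, which were kept 2–4 d at 8°C or 16°C. Two-electrode clamp was run at rt in 88 mM NaCl/1 mM KCl/15 mM HEPES saline, pH 7.4. Holding −80 mV; 2-s steps from −100 to +50 mV; tail −30 mV. Tail-current Boltzmann G(V) fits used a shared slope, giving per-oocyte ΔV50 and GMAX change; mean ± SEM.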

hKV7.1 = hKV7.1 (Homo sapiens, UniProt P51787); settings: ref Schenzer et al., 2005; cited from earlier work
[2] = 10 µM, analogues compared with ARA-S

Sequence of hKV7.1 (P51787 whole entry): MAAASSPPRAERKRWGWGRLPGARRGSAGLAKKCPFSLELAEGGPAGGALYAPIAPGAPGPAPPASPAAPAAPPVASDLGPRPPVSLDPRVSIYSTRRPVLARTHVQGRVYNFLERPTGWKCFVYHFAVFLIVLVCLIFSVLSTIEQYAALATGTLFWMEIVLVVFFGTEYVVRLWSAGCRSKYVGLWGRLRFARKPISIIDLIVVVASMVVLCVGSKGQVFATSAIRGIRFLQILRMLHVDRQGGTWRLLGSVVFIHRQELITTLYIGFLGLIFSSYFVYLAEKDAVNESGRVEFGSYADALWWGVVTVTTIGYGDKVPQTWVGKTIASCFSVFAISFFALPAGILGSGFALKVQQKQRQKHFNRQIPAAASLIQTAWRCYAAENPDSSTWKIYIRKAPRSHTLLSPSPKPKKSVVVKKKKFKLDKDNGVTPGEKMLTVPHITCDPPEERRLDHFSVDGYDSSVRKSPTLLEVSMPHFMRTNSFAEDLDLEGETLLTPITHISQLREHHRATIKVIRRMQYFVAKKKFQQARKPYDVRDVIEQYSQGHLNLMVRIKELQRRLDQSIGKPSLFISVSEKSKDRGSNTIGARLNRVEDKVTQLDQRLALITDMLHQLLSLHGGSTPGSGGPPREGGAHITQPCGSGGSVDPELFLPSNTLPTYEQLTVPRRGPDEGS

CCCCC/C=C\C/C=C\C/C=C\C/C=C\CCCC(=O)N[C@H](CO)C(=O)O (single isomer, unassigned) [D enantiomer of ARA-S, N-arachidonoyl-D-serine]
effect on GMAX (in words) (hKV7.2/3; [2]): comparable | effect on V50 (in words) (hKV7.2/3; [2]): comparable

CCCCC/C=C\C/C=C\C/C=C\C/C=C\CCCC(=O)OC(CO)CO [2-AG, 2-arachidonoylglycerol]
effect on maximal conductance GMAX (in words) (hKV7.2/3): no effect | shift of V50 (in words) (hKV7.2/3): no effect

CCCCC/C=C\C/C=C\C/C=C\C/C=C\CCCC(=O)NCCO [AEA, N-arachidonoylethanolamine]
effect on maximal conductance GMAX (in words) (hKV7.2/3): no effect | shift of V50 (in words) (hKV7.2/3): no effect

CCOC(=O)Nc1ccc(NCc2ccc(F)cc2)cc1N [retigabine]
current fold increase at −60 mV (hKV7.2/3; 1 µM alone): three- to fourfold | increase in GMAX (hKV7.2/3; 1 µM alone): did not affect | shift in V50 (ΔV50) (hKV7.2/3; 1 µM alone): −8.1 ± 0.7 mV | ΔV50:MAX (maximal shift in V50) (hKV7.2/3; from concentration-response curve): −35 mV | sensitivity (shift in V50) [1]: insensitive | sensitivity of the channel (hKV7.1): insensitive
